pIC50, pKi: −log10 of the molar value. Activity calls are given as the source filed them. The rule behind the calls is not given here.
Legend:
[1] = target: T1, Sodium- and chloride-dependent glycine transporter 1 (Homo sapiens, UniProt P48067); assay: Displacement of [3H]N-Methyl-SSR504734 from human GlyT1c expressed in cell membranes incubated for 1 hr by liquid scintillation spectrometry
T1 sequence (P48067 whole entry): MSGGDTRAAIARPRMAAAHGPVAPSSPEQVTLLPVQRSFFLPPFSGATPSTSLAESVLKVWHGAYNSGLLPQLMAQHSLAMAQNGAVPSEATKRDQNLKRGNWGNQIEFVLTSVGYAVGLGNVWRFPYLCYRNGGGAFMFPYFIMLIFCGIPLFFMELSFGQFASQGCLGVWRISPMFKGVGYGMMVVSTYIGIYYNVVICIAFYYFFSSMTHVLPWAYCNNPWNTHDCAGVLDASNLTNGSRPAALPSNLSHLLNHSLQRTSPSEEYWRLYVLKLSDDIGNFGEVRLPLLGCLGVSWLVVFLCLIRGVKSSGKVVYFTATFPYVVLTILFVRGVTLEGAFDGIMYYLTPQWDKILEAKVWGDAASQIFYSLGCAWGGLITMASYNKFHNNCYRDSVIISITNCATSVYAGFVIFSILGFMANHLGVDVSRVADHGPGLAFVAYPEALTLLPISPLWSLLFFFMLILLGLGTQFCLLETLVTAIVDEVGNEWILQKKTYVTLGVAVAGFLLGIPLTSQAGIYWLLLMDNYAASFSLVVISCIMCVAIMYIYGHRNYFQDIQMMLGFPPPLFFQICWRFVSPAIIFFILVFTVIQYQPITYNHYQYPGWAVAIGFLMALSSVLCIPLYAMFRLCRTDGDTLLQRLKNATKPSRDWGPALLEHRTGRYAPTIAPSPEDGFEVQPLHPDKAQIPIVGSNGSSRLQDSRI

[2] = Clearance in rat liver microsomes at 0.5 uM incubated up to 30 mins in presence of NADPH by LC-MS/MS method; format: ADME, microsome; settings: read-out: CLH
[3] = Clearance in human liver microsomes at 0.5 uM incubated up to 30 mins in presence of NADPH by LC-MS/MS method; format: ADME, microsome; settings: read-out: CLH
[4] = Efflux ratio in MDCK2-MDR1 cells at 1 uM incubated fro 1 hr by LC-MS/MS method; format: ADME, cell-based, Canis lupus familiaris; settings: dog, MDCK-MDR1
[5] = target: Voltage-gated inwardly rectifying potassium channel KCNH2 (Homo sapiens, UniProt Q12809); assay: Inhibition of human ERG
Sequence of Voltage-gated inwardly rectifying potassium channel KCNH2 (Q12809 whole entry): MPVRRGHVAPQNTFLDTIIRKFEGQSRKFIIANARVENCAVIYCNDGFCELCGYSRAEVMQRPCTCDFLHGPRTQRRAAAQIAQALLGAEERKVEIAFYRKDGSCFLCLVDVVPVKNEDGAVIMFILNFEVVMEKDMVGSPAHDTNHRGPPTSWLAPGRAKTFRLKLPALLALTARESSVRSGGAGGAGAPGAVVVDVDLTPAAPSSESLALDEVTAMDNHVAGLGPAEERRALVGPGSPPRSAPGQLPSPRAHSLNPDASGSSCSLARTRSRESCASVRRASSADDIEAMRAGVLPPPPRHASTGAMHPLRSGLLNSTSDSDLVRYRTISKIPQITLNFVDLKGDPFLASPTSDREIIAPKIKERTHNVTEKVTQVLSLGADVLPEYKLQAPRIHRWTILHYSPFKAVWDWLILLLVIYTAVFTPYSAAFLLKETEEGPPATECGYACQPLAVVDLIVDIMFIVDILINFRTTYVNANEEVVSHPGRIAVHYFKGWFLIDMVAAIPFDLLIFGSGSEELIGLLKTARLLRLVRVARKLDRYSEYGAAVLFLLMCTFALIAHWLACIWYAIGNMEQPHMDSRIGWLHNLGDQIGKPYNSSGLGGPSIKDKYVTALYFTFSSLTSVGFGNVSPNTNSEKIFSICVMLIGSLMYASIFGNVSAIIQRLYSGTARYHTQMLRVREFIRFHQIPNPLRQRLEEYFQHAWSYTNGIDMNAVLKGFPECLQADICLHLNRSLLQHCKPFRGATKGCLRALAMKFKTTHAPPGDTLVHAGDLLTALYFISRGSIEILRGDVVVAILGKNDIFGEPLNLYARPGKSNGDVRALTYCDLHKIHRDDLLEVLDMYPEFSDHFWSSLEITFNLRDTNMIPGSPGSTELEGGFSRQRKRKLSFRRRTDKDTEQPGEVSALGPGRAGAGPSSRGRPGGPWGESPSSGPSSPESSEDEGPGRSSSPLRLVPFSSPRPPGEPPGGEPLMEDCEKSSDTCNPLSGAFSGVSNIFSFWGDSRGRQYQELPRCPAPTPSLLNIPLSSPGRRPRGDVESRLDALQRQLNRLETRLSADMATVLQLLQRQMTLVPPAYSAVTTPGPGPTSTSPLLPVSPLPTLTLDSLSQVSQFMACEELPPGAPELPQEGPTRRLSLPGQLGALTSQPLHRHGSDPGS

[6] = fCmax in Sprague-Dawley rat brain at 2 mg/kg, ip measured after 8 to 24 hrs by LC-MS/MS method; format: ADME, organism-based; settings: in vivo
Mus musculus = assay: In-vivo binding affinity to GlyT1 in mouse assessed as target occupancy in forebrains dosed intraperitoneally using [3H]N-methyl-SSR504734 as radioligand after 1 hr by liquid scintillation counting method; format: functional; settings: ip
Outline: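 Mice dosed i.p. at several doses; forebrain homogenates then tested ex vivo for binding of a GlyT1 radioligand to give target occupancy, with ED50 for 50% occupancy estimated across the dose range.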

[7] = Oral bioavailability in Sprague-Dawley rat at measured after 8 to 24 hrs by LC-MS/MS method; format: ADME, organism-based; settings: in vivo
[8] = Ratio of free drug level in brain to plasma of Sprague-Dawley rat at 2 mg/kg, ip measured after 8 to 24 hrs by LC-MS/MS method; format: ADME, organism-based
[9] = target: T2, Sodium- and chloride-dependent glycine transporter 1 (Homo sapiens) (UniProt P48067); assay: Competitive inhibition of GlyT1c (unknown origin) expressed in Xenopus laevis oocytes clamped at -60 mV assessed as reduction in glycine-induced membrane currents at 300 nM pre-treated with glycine for 1 min followed by compound dosing for 3 mins by two-electrode voltage clamp assay; format: cell-based
T2 sequence (whole entry): T1 sequence (P48067 whole entry)
Outline: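 Oocytes expressing GlyT1c were stimulated with 10 µM or 3000 µM glycine to evoke transporter current. Compound at 300 nM was added to the glycine solution, and % inhibition of the current was calculated. Mode of inhibition was judged by comparing inhibition at the two glycine levels. Data are mean ± SD, N>4 oocytes.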

Cytochrome P450 3A4 = Cytochrome P450 3A4 (Homo sapiens, UniProt P08684); assay: Inhibition of CYP3A4 in human liver microsomes in presence of NADPH regeneration mixture using luciferin IPA-OH substrate by P450-Glo assay; format: ADME
Sequence of Cytochrome P450 3A4 (P08684 whole entry): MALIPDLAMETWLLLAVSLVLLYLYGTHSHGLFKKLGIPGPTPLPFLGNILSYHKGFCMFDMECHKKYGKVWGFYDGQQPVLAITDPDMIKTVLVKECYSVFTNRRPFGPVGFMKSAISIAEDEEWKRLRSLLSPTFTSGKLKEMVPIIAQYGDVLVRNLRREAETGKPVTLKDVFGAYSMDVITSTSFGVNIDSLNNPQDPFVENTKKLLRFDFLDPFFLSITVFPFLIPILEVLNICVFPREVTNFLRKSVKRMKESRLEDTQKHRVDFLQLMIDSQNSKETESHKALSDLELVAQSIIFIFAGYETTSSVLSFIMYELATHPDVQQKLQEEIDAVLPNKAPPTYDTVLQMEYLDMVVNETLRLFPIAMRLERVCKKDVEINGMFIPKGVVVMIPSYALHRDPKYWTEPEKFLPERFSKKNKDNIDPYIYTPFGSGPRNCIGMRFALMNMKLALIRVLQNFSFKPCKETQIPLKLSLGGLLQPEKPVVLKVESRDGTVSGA

| SMILES | pKi [1] | microsomal CLint at 0.5 µM [2] | microsomal CLint at 0.5 µM [3] | other results |
| --- | --- | --- | --- | --- |
| CCCS(=O)(=O)N[C@@H]1CCN(c2ccc3c(c2)[C@@H](Cc2ccccc2)[C@@H](N2CCC2)CC3)C1=O | 7.55 | 33 µL/min/mg | < 23 µL/min/mg | efflux ratio at 1 h, 1 µM [4]: 1.6; pIC50 [5]: 5.35 |
| Cn1cc(S(=O)(=O)NCCOc2ccc3c(c2)[C@@H](Cc2ccc(Cl)c(Cl)c2)[C@@H](N)CC3)cn1 (relative stereo) | 8.92 | 49 µL/min/mg | 44 µL/min/mg | fCmax [6]: 0.2 nM; ED50 (Mus musculus): > 20 mg/kg |
| Cn1cnc(S(=O)(=O)NCCOc2ccc3c(c2)[C@@H](Cc2cc(F)cc(Cl)c2)[C@@H](N)CC3)c1 (relative stereo) | 8.92 |  |  |  |
| O=S(=O)(CC1CC1)NCCOc1ccc2c(c1)[C@@H](Cc1ccccc1)[C@@H](N1CCC1)CC2 | 8.59 | 137 µL/min/mg | 113 µL/min/mg | bioavailability [7]: 8%; Kp uu [8]: 0.8; fCmax [6]: 9.9 nM; ED50 (Mus musculus): 0.5 mg/kg; efflux ratio at 1 h, 1 µM [4]: 1.6; pIC50 [5]: 7.10 |
| N[C@H]1CCc2ccc(OCCNS(=O)(=O)c3cccs3)cc2[C@H]1Cc1ccc(Cl)c(Cl)c1 (relative stereo) | 6.79 | 95 µL/min/mg | 99 µL/min/mg |  |
| Cn1cnc(S(=O)(=O)NCCOc2ccc3c(c2)[C@@H](Cc2ccc(Cl)c(Cl)c2)[C@@H](N)CC3)c1 (relative stereo) | 8.59 | 10 µL/min/mg | 36 µL/min/mg | ED50 (Mus musculus): > 20 mg/kg |
| CS(=O)(=O)NCCOc1ccc2c(c1)[C@@H](Cc1ccc(Cl)c(Cl)c1)[C@@H](N)CC2 (relative stereo) | 6.85 | 39 µL/min/mg | 25 µL/min/mg |  |
| CCCS(=O)(=O)NCCOc1ccc2c(c1)C(C1(c3ccc(Cl)cc3)CCC1)NCC2 (stereo unspecified) | 8.52 | 450 µL/min/mg | 620 µL/min/mg | inhibition [9]: Active; bioavailability [7]: 7%; Kp uu [8]: 0.54; pIC50 (Cytochrome P450 3A4): 6.21 |
| Cn1cnc(S(=O)(=O)NCCOc2ccc3c(c2)[C@@H](Cc2ccc(Cl)cc2)[C@@H](N)CC3)c1 (relative stereo) | 8.96 |  |  |  |
| CCCCS(=O)(=O)NCCOc1ccc2c(c1)[C@@H](Cc1ccc(Cl)c(Cl)c1)[C@@H](N)CC2 (relative stereo) | 6.87 | 35 µL/min/mg | 173 µL/min/mg |  |
| CCCS(=O)(=O)NCCOc1ccc2c(c1)[C@@H](Cc1ccc(Cl)c(Cl)c1)[C@@H](N)CC2 (relative stereo) | 7.46 | 17 µL/min/mg | 95 µL/min/mg | inhibition [9]: Active; bioavailability [7]: 31%; Kp uu [8]: 0.05; pIC50 (Cytochrome P450 3A4): < 5.00 |
| Oc1ccc2c(c1)C(C1(c3ccc(Cl)cc3)CCC1)NCC2 (stereo unspecified) | 6.91 | 343 µL/min/mg | 130 µL/min/mg | inhibition [9]: Active; bioavailability [7]: < 1%; pIC50 (Cytochrome P450 3A4): < 5.00 |
| Cn1cnc(S(=O)(=O)NCCOc2ccc3c(c2)[C@@H](Cc2ccccc2)[C@@H](NCC(F)(F)F)CC3)c1 (relative stereo) | 7.16 | 125 µL/min/mg | 69 µL/min/mg | efflux ratio at 1 h, 1 µM [4]: 1.4 |
| Cn1cnc(S(=O)(=O)NCCOc2ccc3c(c2)[C@@H](Cc2ccccc2Cl)[C@@H](N)CC3)c1 (relative stereo) | 7.12 |  |  |  |
| O=S(=O)(CC1CC1)NCCOc1ccc2c(c1)[C@@H](Cc1ccccc1)[C@@H](N1CCC1)CO2 (relative stereo) | 6.03 | 239 µL/min/mg | 940 µL/min/mg |  |
| N[C@H]1CCc2ccc(OCCNS(=O)(=O)c3ccccc3)cc2[C@H]1Cc1ccc(Cl)c(Cl)c1 | 6.18 | 40 µL/min/mg | 78 µL/min/mg |  |
| Cn1cnc(S(=O)(=O)NCCOc2ccc3c(c2)[C@@H](Cc2ccccc2)[C@@H](N2CCC2)CO3)c1 | 8.48 | 37 µL/min/mg | 277 µL/min/mg | efflux ratio at 1 h, 1 µM [4]: 3.5 |
| N[C@H]1CCc2ccc(OCCNS(=O)(=O)CC3CC3)cc2[C@H]1Cc1ccc(Cl)c(Cl)c1 (relative stereo) | 8.24 | 25 µL/min/mg | 92 µL/min/mg | ED50 (Mus musculus): 14 mg/kg |
| O=S(=O)(CC1CC1)NC1CN(c2ccc3c(c2)[C@@H](Cc2ccccc2)[C@@H](N2CCC2)CO3)C1 (relative stereo) | 7.74 | 130 µL/min/mg | < 23 µL/min/mg | efflux ratio at 1 h, 1 µM [4]: 1; pIC50 [5]: 4.94 |
| CN[C@H]1CCc2ccc(OCCNS(=O)(=O)CC3CC3)cc2[C@H]1Cc1ccccc1 | 8.92 |  |  | bioavailability [7]: 22%; fCmax [6]: 2.3 nM; ED50 (Mus musculus): 1.4 mg/kg |
| Cn1cnc(S(=O)(=O)NCCOc2ccc3c(c2)[C@@H](Cc2cccc(Cl)c2)[C@@H](N)CC3)c1 (relative stereo) | 8.82 |  |  | ED50 (Mus musculus): 15 mg/kg |
| CCCS(=O)(=O)NCc1ccc2c(c1)[C@@H](Cc1ccccc1)[C@@H](N1CCC1)CC2 (relative stereo) |  | 302 µL/min/mg | 122 µL/min/mg |  |
| Cn1cnc(S(=O)(=O)NCCOc2ccc3c(c2)[C@@H](Cc2ccccc2)[C@@H](N)CC3)c1 (relative stereo) | 8.44 |  |  |  |
| CCCS(=O)(=O)NC1CN(c2ccc3c(c2)[C@@H](Cc2ccccc2)[C@@H](N2CCC2)CC3)C1 | 8.59 | 42 µL/min/mg | < 23 µL/min/mg | efflux ratio at 1 h, 1 µM [4]: 1.4; pIC50 [5]: 5.17 |
| Cn1cnc(S(=O)(=O)NCCOc2ccc3c(c2)[C@@H](Cc2cccc(C(F)(F)F)c2)[C@@H](N)CC3)c1 (relative stereo) | 9.10 |  |  |  |
| N[C@H]1CCc2ccc(OCCNS(=O)(=O)C3CCC3)cc2[C@H]1Cc1ccc(Cl)c(Cl)c1 (relative stereo) | 7.49 | 49 µL/min/mg | 55 µL/min/mg |  |
| CCCS(=O)(=O)NC1CN(c2ccc3c(c2)[C@@H](Cc2ccccc2)[C@@H](N2CCC2)CO3)C1 (relative stereo) | 7.36 | 66 µL/min/mg | < 23 µL/min/mg | efflux ratio at 1 h, 1 µM [4]: 0.9 |
| CCCS(=O)(=O)NCc1ccc2c(c1)[C@@H](Cc1ccccc1)[C@@H](NC)CC2 (relative stereo) |  |  |  | ED50 (Mus musculus): 2 mg/kg |

— ChEMBL document CHEMBL4145681, “Discovery of Novel Aminotetralines and Aminochromanes as Selective and Competitive Glycine Transporter 1 (GlyT1) Inhibitors” (J Med Chem, 2018)
